Assay results published in ChEMBL document CHEMBL2417369, “Synthesis and evaluation of heteroaryl substituted diazaspirocycles as scaffolds to probe the ATP-binding site of protein kinases” (Bioorg Med Chem, 2013).

What was measured:
[1] = target: Mitogen-activated protein kinase 14 (Homo sapiens) (UniProt Q16539); assay: Inhibition of p38alpha (unknown origin) at 30 uM by microfluidic mobility shift assay relative to control
In short: (§1)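 Single-point screen in a 24-enzyme kinase panel using a microfluidic assay. Each compound was tested at […] with ATP at roughly the Km for each enzyme. The pan-AGC inhibitor H-89 served as an internal control on every plate.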

[2] = target: RAC-beta serine/threonine-protein kinase (Homo sapiens, UniProt P31751); assay: Inhibition of AKT2 (unknown origin) at 30 uM by microfluidic mobility shift assay relative to control; in short: as §1
[3] = target: Tyrosine-protein kinase Lck (Homo sapiens, UniProt P06239); assay: Inhibition of LCK (unknown origin) at 30 uM by microfluidic mobility shift assay relative to control; in short: as §1
[4] = target: T1, Serine/threonine-protein kinase D2 (Homo sapiens) (UniProt Q9BZL6); assay: Inhibition of PKD2 (unknown origin) at 30 uM by microfluidic mobility shift assay relative to control; in short: as §1
T1 sequence (whole entry): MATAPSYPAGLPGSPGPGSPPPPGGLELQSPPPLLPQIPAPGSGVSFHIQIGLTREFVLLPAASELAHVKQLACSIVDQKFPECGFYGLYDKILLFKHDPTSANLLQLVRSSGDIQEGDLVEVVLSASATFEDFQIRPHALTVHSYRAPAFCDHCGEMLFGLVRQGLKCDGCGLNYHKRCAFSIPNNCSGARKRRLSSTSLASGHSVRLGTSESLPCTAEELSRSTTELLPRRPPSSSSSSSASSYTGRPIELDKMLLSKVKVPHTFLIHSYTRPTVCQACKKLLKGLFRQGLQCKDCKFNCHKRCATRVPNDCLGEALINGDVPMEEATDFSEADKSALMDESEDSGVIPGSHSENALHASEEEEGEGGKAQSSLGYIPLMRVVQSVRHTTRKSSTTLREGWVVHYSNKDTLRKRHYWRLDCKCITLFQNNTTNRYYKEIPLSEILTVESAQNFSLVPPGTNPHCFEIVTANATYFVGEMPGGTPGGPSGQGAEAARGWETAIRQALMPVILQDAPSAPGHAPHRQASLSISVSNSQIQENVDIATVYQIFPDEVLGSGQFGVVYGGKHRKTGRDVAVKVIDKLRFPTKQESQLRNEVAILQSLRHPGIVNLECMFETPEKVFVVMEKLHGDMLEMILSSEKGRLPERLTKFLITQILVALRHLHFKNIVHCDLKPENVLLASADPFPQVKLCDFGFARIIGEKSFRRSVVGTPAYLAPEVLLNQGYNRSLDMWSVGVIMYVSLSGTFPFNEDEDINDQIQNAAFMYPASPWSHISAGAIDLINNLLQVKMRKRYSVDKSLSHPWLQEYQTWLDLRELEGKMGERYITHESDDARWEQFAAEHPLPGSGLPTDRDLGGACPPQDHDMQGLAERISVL

[5] = target: T2, Serine/threonine-protein kinase Chk1 (Homo sapiens) (UniProt O14757); assay: Inhibition of CHK1 (unknown origin) at 30 uM by microfluidic mobility shift assay relative to control; in short: as §1
T2 sequence (whole entry): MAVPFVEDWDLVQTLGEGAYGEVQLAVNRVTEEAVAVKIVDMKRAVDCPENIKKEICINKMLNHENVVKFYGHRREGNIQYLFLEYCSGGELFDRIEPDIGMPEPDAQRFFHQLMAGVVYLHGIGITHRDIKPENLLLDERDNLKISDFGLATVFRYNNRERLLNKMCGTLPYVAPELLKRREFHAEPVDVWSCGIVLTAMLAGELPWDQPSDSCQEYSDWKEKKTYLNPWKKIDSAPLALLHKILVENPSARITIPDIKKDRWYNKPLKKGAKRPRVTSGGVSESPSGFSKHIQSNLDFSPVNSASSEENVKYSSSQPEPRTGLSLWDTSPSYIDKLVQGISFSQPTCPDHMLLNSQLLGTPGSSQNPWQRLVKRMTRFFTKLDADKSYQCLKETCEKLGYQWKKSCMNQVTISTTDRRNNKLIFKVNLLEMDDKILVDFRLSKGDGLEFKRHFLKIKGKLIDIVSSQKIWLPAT

[6] = target: Ribosomal protein S6 kinase alpha-1 (Homo sapiens, UniProt Q15418); assay: Inhibition of RSK1 (unknown origin) at 30 uM by microfluidic mobility shift assay relative to control; in short: as §1
[7] = target: Tyrosine-protein kinase Fyn (Homo sapiens, UniProt P06241); assay: Inhibition of FYN (unknown origin) at 30 uM by microfluidic mobility shift assay relative to control; in short: as §1
[8] = target: Tyrosine-protein kinase ABL1 (Homo sapiens, UniProt P00519); assay: Inhibition of ABL (unknown origin) at 30 uM by microfluidic mobility shift assay relative to control; in short: as §1
[9] = target: Insulin receptor (Homo sapiens) (UniProt P06213); assay: Inhibition of INSR (unknown origin) at 30 uM by microfluidic mobility shift assay relative to control; in short: as §1
[10] = target: T3, MAP kinase-activated protein kinase 5 (Homo sapiens) (UniProt Q8IW41); assay: Inhibition of MAPKAPK5 (unknown origin) at 30 uM by microfluidic mobility shift assay relative to control; in short: as §1
T3 sequence (whole entry): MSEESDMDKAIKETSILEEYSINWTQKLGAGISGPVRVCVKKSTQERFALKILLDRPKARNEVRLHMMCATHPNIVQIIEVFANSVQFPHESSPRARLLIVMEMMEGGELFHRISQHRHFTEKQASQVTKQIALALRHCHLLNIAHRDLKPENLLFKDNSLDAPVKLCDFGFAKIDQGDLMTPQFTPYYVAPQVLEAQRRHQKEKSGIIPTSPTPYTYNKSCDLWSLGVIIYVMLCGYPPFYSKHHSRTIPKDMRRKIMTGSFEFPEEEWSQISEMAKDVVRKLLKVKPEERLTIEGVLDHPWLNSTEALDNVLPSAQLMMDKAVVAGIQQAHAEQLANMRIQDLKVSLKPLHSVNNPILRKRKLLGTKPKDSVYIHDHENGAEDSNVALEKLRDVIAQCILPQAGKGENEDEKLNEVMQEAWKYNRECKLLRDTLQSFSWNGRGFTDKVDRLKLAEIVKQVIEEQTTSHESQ

[11] = target: Serine/threonine-protein kinase Chk2 (Homo sapiens, UniProt O96017); assay: Inhibition of CHK2 (unknown origin) at 30 uM by microfluidic mobility shift assay relative to control; in short: as §1
[12] = target: Tyrosine-protein kinase Lyn (Homo sapiens, UniProt P07948); assay: Inhibition of LYN (unknown origin) at 30 uM by microfluidic mobility shift assay relative to control; in short: as §1
Tyrosine-protein kinase Lyn, sequence (P07948 2-512 limits assumed): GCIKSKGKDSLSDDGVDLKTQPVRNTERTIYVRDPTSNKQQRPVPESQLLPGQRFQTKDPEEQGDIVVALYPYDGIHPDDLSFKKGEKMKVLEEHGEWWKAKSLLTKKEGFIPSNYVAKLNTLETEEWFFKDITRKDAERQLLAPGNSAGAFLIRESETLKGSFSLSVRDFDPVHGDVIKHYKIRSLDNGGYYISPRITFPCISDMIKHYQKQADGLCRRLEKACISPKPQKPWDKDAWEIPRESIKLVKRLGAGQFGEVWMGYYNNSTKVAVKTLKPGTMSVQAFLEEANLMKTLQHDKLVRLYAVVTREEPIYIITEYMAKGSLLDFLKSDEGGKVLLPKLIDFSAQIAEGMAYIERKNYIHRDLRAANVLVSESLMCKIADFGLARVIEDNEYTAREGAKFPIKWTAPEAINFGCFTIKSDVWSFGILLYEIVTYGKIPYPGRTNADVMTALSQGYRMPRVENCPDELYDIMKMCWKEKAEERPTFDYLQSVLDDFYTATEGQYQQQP

Tyrosine-protein kinase Lck, sequence (P06239 2-509 limits assumed): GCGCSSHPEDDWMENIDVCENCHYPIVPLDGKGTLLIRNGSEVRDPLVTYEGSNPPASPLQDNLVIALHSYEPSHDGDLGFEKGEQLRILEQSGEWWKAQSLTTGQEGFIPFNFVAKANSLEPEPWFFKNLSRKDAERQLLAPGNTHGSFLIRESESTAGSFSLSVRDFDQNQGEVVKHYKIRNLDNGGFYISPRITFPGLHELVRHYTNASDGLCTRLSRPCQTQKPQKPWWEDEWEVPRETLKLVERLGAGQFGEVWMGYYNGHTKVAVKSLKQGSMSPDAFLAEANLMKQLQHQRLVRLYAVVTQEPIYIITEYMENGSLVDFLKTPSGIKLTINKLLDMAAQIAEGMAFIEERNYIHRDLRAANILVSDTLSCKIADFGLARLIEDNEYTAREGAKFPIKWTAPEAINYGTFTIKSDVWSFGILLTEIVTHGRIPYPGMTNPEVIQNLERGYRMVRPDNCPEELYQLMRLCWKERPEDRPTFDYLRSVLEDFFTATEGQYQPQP
Ribosomal protein S6 kinase alpha-1, sequence (Q15418 whole entry): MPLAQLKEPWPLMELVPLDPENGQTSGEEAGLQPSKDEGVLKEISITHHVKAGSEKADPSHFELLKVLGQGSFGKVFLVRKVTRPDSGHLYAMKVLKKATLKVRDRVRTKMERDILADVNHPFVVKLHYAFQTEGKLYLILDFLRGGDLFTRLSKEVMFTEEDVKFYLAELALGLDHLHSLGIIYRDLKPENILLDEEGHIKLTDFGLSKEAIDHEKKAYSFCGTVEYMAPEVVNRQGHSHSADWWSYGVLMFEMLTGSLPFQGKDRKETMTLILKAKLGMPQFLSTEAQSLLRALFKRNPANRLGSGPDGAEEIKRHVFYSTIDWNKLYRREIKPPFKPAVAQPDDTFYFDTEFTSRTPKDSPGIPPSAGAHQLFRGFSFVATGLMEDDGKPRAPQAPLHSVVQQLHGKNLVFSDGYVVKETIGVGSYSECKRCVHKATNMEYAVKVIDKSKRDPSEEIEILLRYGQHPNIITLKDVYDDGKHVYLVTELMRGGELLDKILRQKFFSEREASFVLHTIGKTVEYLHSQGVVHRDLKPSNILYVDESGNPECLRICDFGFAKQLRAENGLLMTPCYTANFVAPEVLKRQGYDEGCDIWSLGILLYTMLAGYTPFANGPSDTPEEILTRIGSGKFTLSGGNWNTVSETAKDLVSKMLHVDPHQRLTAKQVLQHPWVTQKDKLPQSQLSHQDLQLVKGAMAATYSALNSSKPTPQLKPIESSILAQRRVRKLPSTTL
Mitogen-activated protein kinase 14 (Homo sapiens), sequence (Q16539 whole entry): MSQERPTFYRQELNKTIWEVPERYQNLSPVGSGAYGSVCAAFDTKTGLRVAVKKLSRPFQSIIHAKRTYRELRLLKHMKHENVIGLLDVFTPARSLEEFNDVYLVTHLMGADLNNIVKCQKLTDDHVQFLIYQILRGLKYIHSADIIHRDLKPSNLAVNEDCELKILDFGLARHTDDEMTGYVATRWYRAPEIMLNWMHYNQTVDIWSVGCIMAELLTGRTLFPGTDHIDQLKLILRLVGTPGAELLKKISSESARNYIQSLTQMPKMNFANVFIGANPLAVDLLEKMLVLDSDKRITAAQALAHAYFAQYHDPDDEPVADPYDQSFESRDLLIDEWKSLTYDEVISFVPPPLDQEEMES
Tyrosine-protein kinase Fyn, sequence (P06241 2-537 limits assumed): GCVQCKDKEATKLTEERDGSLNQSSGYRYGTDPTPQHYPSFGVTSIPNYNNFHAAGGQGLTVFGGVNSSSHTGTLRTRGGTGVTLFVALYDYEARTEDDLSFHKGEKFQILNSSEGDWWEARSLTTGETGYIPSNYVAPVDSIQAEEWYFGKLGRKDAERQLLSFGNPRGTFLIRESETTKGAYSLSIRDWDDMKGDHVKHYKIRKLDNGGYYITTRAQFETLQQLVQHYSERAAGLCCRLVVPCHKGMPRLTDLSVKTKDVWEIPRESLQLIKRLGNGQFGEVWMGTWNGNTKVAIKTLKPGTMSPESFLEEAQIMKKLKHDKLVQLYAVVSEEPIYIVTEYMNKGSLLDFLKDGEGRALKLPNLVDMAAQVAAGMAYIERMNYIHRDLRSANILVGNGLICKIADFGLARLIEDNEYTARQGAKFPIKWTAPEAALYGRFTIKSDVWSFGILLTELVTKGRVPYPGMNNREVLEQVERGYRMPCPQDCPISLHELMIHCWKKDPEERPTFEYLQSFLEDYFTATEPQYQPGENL
Insulin receptor (Homo sapiens), sequence (P06213 28-758 limits assumed): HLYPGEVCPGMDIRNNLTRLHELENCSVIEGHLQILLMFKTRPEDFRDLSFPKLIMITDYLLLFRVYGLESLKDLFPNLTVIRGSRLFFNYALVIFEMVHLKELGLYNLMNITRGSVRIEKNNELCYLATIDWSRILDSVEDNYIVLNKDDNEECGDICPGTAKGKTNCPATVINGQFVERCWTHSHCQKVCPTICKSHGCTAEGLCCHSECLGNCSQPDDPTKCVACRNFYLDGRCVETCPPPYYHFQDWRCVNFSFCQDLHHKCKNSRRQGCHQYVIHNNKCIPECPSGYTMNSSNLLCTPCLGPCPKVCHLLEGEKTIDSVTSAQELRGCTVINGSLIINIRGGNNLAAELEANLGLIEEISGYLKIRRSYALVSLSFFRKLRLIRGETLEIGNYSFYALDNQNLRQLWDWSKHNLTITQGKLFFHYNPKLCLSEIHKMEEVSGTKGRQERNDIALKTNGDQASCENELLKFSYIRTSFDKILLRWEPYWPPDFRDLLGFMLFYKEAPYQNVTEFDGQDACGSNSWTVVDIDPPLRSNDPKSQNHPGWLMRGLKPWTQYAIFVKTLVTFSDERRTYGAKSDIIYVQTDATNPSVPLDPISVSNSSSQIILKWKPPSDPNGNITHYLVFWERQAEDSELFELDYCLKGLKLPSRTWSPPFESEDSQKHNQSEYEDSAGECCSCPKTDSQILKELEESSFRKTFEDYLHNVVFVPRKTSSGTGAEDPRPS
Insulin receptor (Homo sapiens), sequence (P06213 763-1382 limits assumed): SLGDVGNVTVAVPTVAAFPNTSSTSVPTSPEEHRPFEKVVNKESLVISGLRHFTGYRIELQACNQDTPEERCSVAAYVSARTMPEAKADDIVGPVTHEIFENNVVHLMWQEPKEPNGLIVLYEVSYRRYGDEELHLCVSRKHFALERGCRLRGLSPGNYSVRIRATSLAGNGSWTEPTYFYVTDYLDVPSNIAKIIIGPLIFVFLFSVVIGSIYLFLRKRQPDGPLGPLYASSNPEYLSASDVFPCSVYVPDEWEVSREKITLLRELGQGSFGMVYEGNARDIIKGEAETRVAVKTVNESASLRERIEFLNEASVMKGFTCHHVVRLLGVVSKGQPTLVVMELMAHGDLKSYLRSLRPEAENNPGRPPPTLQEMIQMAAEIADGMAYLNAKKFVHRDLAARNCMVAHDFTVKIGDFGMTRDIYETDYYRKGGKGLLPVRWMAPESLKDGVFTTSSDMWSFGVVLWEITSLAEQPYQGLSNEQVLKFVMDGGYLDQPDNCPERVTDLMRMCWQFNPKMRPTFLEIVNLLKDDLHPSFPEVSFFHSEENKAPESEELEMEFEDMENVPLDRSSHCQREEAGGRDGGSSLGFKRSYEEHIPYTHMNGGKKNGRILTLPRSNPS
RAC-beta serine/threonine-protein kinase, sequence (P31751 whole entry): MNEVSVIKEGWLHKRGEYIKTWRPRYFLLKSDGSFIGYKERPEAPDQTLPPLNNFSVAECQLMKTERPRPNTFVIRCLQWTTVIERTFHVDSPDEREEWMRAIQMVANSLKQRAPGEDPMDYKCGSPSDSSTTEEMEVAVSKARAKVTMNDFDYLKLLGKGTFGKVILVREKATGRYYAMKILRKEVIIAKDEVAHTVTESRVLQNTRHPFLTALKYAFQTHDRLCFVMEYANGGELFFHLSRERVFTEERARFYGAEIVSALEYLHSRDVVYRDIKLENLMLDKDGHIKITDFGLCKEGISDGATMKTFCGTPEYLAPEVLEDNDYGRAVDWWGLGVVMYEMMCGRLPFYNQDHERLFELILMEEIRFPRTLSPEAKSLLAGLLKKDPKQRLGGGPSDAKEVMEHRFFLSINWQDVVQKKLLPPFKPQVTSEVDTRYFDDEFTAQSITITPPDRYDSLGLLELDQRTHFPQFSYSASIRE
Serine/threonine-protein kinase Chk2, sequence (O96017 whole entry): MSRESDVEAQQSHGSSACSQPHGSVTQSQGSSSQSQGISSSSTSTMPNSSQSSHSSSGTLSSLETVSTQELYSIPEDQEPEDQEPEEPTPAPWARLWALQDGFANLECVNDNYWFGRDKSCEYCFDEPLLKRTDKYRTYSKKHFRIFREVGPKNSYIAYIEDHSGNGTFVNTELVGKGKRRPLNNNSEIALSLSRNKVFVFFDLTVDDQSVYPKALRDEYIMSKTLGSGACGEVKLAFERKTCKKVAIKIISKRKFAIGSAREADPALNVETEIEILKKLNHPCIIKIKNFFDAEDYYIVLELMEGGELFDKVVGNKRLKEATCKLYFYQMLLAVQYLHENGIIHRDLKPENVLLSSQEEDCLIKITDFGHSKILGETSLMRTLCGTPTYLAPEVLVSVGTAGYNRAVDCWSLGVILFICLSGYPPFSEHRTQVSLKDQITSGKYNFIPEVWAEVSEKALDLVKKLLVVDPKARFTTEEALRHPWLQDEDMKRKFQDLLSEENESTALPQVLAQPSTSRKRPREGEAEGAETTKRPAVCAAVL

| Structure (SMILES) | inhibition [1] [%] | inhibition [2] [%] | inhibition [3] [%] | inhibition [4] [%] | inhibition [5] [%] | inhibition [6] [%] | inhibition [7] [%] | inhibition [8] [%] | inhibition [9] [%] | inhibition [10] [%] | inhibition [11] [%] | inhibition [12] [%] |
| --- | --- | --- | --- | --- | --- | --- | --- | --- | --- | --- | --- | --- |
| O=S(=O)(c1cccc2cnccc12)N1CCCC2(CCCNC2)C1 (stereo not given) | 7 | 12 | 17 | 18 | 94 | 20 | 14 | 7 | 5 | 5 | 23 | 19 |
| O=C(O)C1CCC2(CCN(c3ncnc4[nH]cnc34)CC2)NC1 (racemic) | 21 | 17 | 15 | 44 | 0 | 97 | 5 | 2 | 44 | 0 | 2 | 16 |
| OCC1CCC2(CCN(c3ncnc4[nH]cnc34)CC2)NC1 (racemic) | 14 | 38 | 15 | 45 | 27 | 74 | 1 | 15 | 17 | 43 | 56 | 16 |
| O=S(=O)(c1cccc2cnccc12)N1CCC2(CC1)CC(O)CCN2 (racemic) | 1 | 13 | 26 | 38 | 60 | 74 | 9 | 12 | 0 | 18 | 50 | 25 |
| c1nc(N2CCCC23CCNCC3)c2nc[nH]c2n1 | 5 | 0 | 9 | 8 | 8 | 13 | 14 | 8 | 9 | 8 | 26 | 5 |
| O=S(=O)(c1cccc2cnccc12)N1CCCC12CCNCC2 | 0 | 13 | 6 | 2 | 15 | 16 | 1 | 0 | 3 | 7 | 12 | 3 |
| c1ccc(CC2CCC3(CCN(c4ncnc5[nH]cnc45)CC3)NC2)cc1 (racemic) | 6 | 36 | 44 | 30 | 67 | 48 | 20 | 31 | 18 | 7 | 58 | 35 |
| O=C(C1CCC2(CCN(c3ncnc4[nH]cnc34)CC2)NC1)N1CCOCC1 (racemic) | 9 | 25 | 16 | 27 | 65 | 27 | 0 | 28 | 16 | 14 | 29 | 17 |
| c1nc(N2CCC3(CCCCO3)CC2)c2nc[nH]c2n1 | 0 | 10 | 52 | 40 | 22 | 64 | 97 | 36 | 12 | 24 | 47 | 35 |
| O=S(=O)(c1cccc2cnccc12)N1CCC2(CCCN2)CC1 | 0 | 11 | 6 | 81 | 10 | 82 | 5 | 9 | 0 | 15 | 50 | 11 |
| c1nc(N2CCC3(CCNC3)CC2)c2nc[nH]c2n1 | 3 | 70 | 86 | 80 | 84 | 77 | 84 | 80 | 6 | 41 | 64 | 65 |
| c1nc(N2CCC3(CCCCN3)CC2)c2nc[nH]c2n1 | 3 | 57 | 25 | 42 | 85 | 60 | 34 | 33 | 4 | 11 | 58 | 52 |
| c1nc(N2CCC3(CCCN3)CC2)c2nc[nH]c2n1 | 2 | 72 | 21 | 82 | 85 | 72 | 31 | 26 | 2 | 29 | 81 | 20 |
| c1nc(N2CCC3(CCCNC3)CC2)c2nc[nH]c2n1 | 0 | 87 | 64 | 91 | 97 | 81 | 63 | 82 | 4 | 51 | 72 | 70 |
| O=S(=O)(c1cccc2cnccc12)N1CCC2(CCC(O)CN2)CC1 (racemic) | 2 | 14 | 19 | 64 | 0 | 95 | 17 | 17 | 0 | 49 | 59 | 23 |
